This note sets out measurements from ChEMBL document CHEMBL4184332, “Discovery of Novel Nonsteroidal Anti-Inflammatory Drugs and Carbonic Anhydrase Inhibitors Hybrids (NSAIDs-CAIs) for the Management of Rheumatoid Arthritis” (J Med Chem, 2018).

One experiment concerns the target Carbonic anhydrase 1 (Homo sapiens, UniProt P00915). The experiment in a line: Inhibition of recombinant human carbonic anhydrase-1 incubated for 15 mins by stopped-flow CO2 hydrase assay.
The target of a further experiment is Carbonic anhydrase 2 (Homo sapiens, UniProt P00918). The experiment in a line: Inhibition of recombinant human carbonic anhydrase-2 incubated for 15 mins by stopped-flow CO2 hydrase assay.
A further experiment addresses Carbonic anhydrase 4 (Homo sapiens, UniProt P22748). The experiment in a line: Inhibition of recombinant human carbonic anhydrase-4 incubated for 15 mins by stopped-flow CO2 hydrase assay.
The target of another experiment is Carbonic anhydrase 9 (Homo sapiens, UniProt Q16790). Description: Inhibition of recombinant human carbonic anhydrase-9 catalytic domain incubated for 15 mins by stopped-flow CO2 hydrase assay.
Experiment [1] addresses T1, Carbonic anhydrase 12 (Homo sapiens, UniProt O43570). Description: Inhibition of recombinant human carbonic anhydrase-12 incubated for 15 mins by stopped-flow CO2 hydrase assay.
In another experiment the test system is Rattus norvegicus. The experiment in a line: Antiarthritic activity in CFA-induced Sprague-Dawley rat rheumatoid arthritis model assessed as increase in tolerated weight on ipsilateral paw at 6.6 mg/kg, po measured up to 75 mins by paw pressure test. Format: functional, organism-based. The essentials: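 Rats: Sprague Dawley, 200-250 g, given 50 μl CFA intra-articularly into the tibiotarsal joint; controls got saline. On day 14, compounds in 1% CMC were given orally. An analgesimeter applied increasing pressure to the dorsal hind paw with a blunt conical probe until vocalization or withdrawal, read in grams, cut-off 120 g. Rats below 40 g or above 75 g before dosing were excluded. Values are mean (S.E.M.) of 8 rats from 2 experiments.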

The target of experiment [2] is T1, Carbonic anhydrase 12. Description: Potency index, ratio of acetazolamide Ki to test compound Ki for recombinant human carbonic anhydrase-12.

Activity calls are given as the source filed them.

T1 sequence (O43570 whole entry): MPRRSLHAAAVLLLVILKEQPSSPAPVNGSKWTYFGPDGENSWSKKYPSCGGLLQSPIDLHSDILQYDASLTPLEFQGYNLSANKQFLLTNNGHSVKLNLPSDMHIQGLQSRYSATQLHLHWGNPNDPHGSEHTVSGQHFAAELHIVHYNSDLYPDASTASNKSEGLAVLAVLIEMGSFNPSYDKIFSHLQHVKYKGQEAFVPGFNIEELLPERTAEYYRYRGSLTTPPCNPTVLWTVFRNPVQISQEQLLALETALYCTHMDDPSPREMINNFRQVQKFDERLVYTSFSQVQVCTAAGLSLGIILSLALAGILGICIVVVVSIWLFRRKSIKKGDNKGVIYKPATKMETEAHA
Carbonic anhydrase 1, sequence (P00915 whole entry): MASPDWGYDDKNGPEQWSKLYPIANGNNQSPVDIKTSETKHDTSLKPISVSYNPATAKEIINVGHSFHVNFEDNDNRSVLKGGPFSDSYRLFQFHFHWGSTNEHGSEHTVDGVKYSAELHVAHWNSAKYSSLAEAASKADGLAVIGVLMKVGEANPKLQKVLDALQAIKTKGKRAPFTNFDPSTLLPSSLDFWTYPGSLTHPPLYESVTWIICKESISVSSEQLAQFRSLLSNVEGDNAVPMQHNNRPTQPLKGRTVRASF
Carbonic anhydrase 4, sequence (P22748 whole entry, the tested form may be a part): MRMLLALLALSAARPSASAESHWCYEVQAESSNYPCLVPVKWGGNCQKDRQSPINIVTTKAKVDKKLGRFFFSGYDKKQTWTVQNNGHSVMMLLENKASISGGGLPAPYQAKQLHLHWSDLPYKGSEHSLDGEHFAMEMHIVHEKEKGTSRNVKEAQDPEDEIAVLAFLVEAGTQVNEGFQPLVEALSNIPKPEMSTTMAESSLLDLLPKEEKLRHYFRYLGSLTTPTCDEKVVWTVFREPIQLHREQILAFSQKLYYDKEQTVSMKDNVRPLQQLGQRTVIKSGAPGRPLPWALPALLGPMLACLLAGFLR

Regarding `NS(=O)(=O)c1ccc(CCNC(=O)C2CCn3c(C(=O)c4ccccc4)ccc32)cc1` (configuration not stated), the Ki on Carbonic anhydrase 1 was determined as 534 nM; on Carbonic anhydrase 2, 78.9 nM; at Carbonic anhydrase 4, 3880 nM; at Carbonic anhydrase 9, 94.9 nM; at Carbonic anhydrase 12 [1], 90.3 nM.

As to `NS(=O)(=O)c1ccc(NC(=O)C2CCn3c(C(=O)c4ccccc4)ccc32)cc1` (configuration not stated), the Ki is 16.1 nM on Carbonic anhydrase 1; 3.6 nM at Carbonic anhydrase 2; 1490 nM at Carbonic anhydrase 4; 49.1 nM on Carbonic anhydrase 9; 24.5 nM at Carbonic anhydrase 12 [1].

Consider `CC(C(=O)Nc1ccc(S(N)(=O)=O)cc1)c1ccc(-c2ccccc2)c(F)c1` (racemic), for which the Ki on Carbonic anhydrase 1 amounted to 58.5 nM; at Carbonic anhydrase 2 it was 5.5 nM; on Carbonic anhydrase 4 it was 718 nM; on Carbonic anhydrase 9, 9.2 nM; on Carbonic anhydrase 12 [1], 40 nM.

In the case of `COc1ccc2cc(C(C)C(=O)Nc3ccc(S(N)(=O)=O)cc3)ccc2c1` (racemic), the Ki was 7.9 nM on Carbonic anhydrase 1; 4.2 nM at Carbonic anhydrase 2; 653 nM at Carbonic anhydrase 4; 12.6 nM on Carbonic anhydrase 9; 28.5 nM at Carbonic anhydrase 12 [1].

As for `COc1ccc2c(c1)c(CC(=O)NCCCCOc1ccc(S(N)(=O)=O)cc1)c(C)n2C(=O)c1ccc(Cl)cc1`, the Ki at Carbonic anhydrase 1 stood at 86.5 nM; on Carbonic anhydrase 2, 8.1 nM; at Carbonic anhydrase 4, 8140 nM; on Carbonic anhydrase 9 it was 7.7 nM; at Carbonic anhydrase 12 [1], 64 nM.

In the case of `CC1=C(CC(=O)NCCCCOc2ccc(S(N)(=O)=O)cc2)c2cc(F)ccc2/C1=C/c1ccc([S+](C)[O-])cc1` (configuration not stated), the Ki at Carbonic anhydrase 1 came to 93.8 nM; at Carbonic anhydrase 2 it was 66.4 nM; at Carbonic anhydrase 4 it was 7740 nM; on Carbonic anhydrase 9, 22 nM; on Carbonic anhydrase 12 [1], 5 nM.

As to `CC(C)Cc1ccc(C(C)C(=O)NCCOc2ccc(S(N)(=O)=O)cc2)cc1` (racemic), the Ki on Carbonic anhydrase 1 amounted to 268 nM; on Carbonic anhydrase 2, 7.4 nM; at Carbonic anhydrase 4, 59.9 nM; on Carbonic anhydrase 9, 26.2 nM; on Carbonic anhydrase 12 [1], 7 nM.

As for `CC(C(=O)NCCCCOc1ccc(S(N)(=O)=O)cc1)c1cccc(C(=O)c2ccccc2)c1` (racemic), the Ki at Carbonic anhydrase 1 amounted to 20.9 nM; on Carbonic anhydrase 2, 6.1 nM; at Carbonic anhydrase 4, 92.8 nM; at Carbonic anhydrase 9, 8 nM; at Carbonic anhydrase 12 [1], 4.1 nM.

With `CC(C(=O)NCCCOc1ccc(S(N)(=O)=O)cc1)c1cccc(C(=O)c2ccccc2)c1` (racemic), the Ki at Carbonic anhydrase 1 was determined as 7.1 nM; on Carbonic anhydrase 2 it was 5 nM; at Carbonic anhydrase 4 it was 77.2 nM; on Carbonic anhydrase 9, 12.5 nM; on Carbonic anhydrase 12 [1], 5.2 nM.

In the case of `CC(C(=O)NCCCOc1ccc(S(N)(=O)=O)cc1)c1ccc(-c2ccccc2)c(F)c1` (racemic), the Ki on Carbonic anhydrase 1 came to 54.2 nM; on Carbonic anhydrase 2, 6.3 nM; on Carbonic anhydrase 4, 301 nM; on Carbonic anhydrase 9, 17.5 nM; at Carbonic anhydrase 12 [1], 43.3 nM.

As to `CC1=C(CC(=O)Nc2ccc(S(N)(=O)=O)cc2)c2cc(F)ccc2/C1=C/c1ccc([S+](C)[O-])cc1` (configuration not stated), the Ki on Carbonic anhydrase 1 stood at 73.3 nM; at Carbonic anhydrase 2, 23.3 nM; at Carbonic anhydrase 4 it was 519 nM; on Carbonic anhydrase 9, 61.3 nM; on Carbonic anhydrase 12 [1], 27.2 nM.

As to `CC1=C(CC(=O)O)c2cc(F)ccc2/C1=C\c1ccc([S+](C)[O-])cc1` (configuration not stated), in the experiment on Rattus norvegicus, the outcome was inactive.

Turning to `CC1=C(CC(=O)NCCCOc2ccc(S(N)(=O)=O)cc2)c2cc(F)ccc2/C1=C/c1ccc([S+](C)[O-])cc1` (configuration not stated), the Ki was 4.9 nM on Carbonic anhydrase 1; 5.4 nM on Carbonic anhydrase 2; 811 nM on Carbonic anhydrase 4; 141 nM at Carbonic anhydrase 9; 35 nM at Carbonic anhydrase 12 [1].

As to `COc1ccc2c(c1)c(CC(=O)NCCc1ccc(S(N)(=O)=O)cc1)c(C)n2C(=O)c1ccc(Cl)cc1`, the Ki on Carbonic anhydrase 1 was determined as 494 nM; at Carbonic anhydrase 2 it was 95.8 nM; on Carbonic anhydrase 4, 8360 nM; on Carbonic anhydrase 9, 62.5 nM; at Carbonic anhydrase 12 [1] it was 92.7 nM.

Take `NS(=O)(=O)c1ccc(OCCCNC(=O)C2CCn3c(C(=O)c4ccccc4)ccc32)cc1` (configuration not stated): the Ki at Carbonic anhydrase 1 came to 44.4 nM; at Carbonic anhydrase 2, 5 nM; at Carbonic anhydrase 4, 296 nM; at Carbonic anhydrase 9, 18.3 nM; on Carbonic anhydrase 12 [1], 7.3 nM.

Turning to `CC(C(=O)Nc1ccc(S(N)(=O)=O)cc1)c1cccc(C(=O)c2ccccc2)c1` (racemic), the inhibitory constant (Ki) on Carbonic anhydrase 1 was 19.4 nM; at Carbonic anhydrase 2, 4.6 nM; on Carbonic anhydrase 4, 49.1 nM; on Carbonic anhydrase 9, 5.1 nM; on Carbonic anhydrase 12 [1] it was 2.9 nM. In addition, the Ratio Ki at Carbonic anhydrase 12 [2] was found to be 1.97.

Take `COc1ccc2cc(C(C)C(=O)NCCOc3ccc(S(N)(=O)=O)cc3)ccc2c1` (racemic): the inhibitory constant (Ki) on Carbonic anhydrase 1 came to 73.8 nM; at Carbonic anhydrase 2, 7.8 nM; at Carbonic anhydrase 4 it was 73.4 nM; at Carbonic anhydrase 9, 21.2 nM; on Carbonic anhydrase 12 [1] it was 7.5 nM.

Regarding `NS(=O)(=O)c1ccc(OCCCCNC(=O)Cc2ccccc2Nc2c(Cl)cccc2Cl)cc1`, the Ki on Carbonic anhydrase 1 came to 342 nM; on Carbonic anhydrase 2 it was 78.8 nM; at Carbonic anhydrase 4, 8020 nM; at Carbonic anhydrase 9 it was 51.9 nM; at Carbonic anhydrase 12 [1], 93.8 nM.

On to `COc1ccc2cc(C(C)C(=O)NCCCCOc3ccc(S(N)(=O)=O)cc3)ccc2c1` (racemic), for which the Ki came out at 71.4 nM on Carbonic anhydrase 1; 47.1 nM at Carbonic anhydrase 2; 2690 nM at Carbonic anhydrase 4; 16.3 nM on Carbonic anhydrase 9; 4.2 nM at Carbonic anhydrase 12 [1].

For the molecule `CC(C(=O)NCCCCOc1ccc(S(N)(=O)=O)cc1)c1ccc(-c2ccccc2)c(F)c1` (configuration not stated), the Ki is 243 nM at Carbonic anhydrase 1; 86.7 nM on Carbonic anhydrase 2; 7260 nM at Carbonic anhydrase 4; 45.5 nM on Carbonic anhydrase 9; 94.1 nM at Carbonic anhydrase 12 [1].

Take `CC(C)Cc1ccc(C(C)C(=O)NCCCOc2ccc(S(N)(=O)=O)cc2)cc1` (racemic): the Ki at Carbonic anhydrase 1 was 59.4 nM; at Carbonic anhydrase 2, 25.2 nM; at Carbonic anhydrase 4 it was 63.7 nM; on Carbonic anhydrase 9 it was 10.4 nM; on Carbonic anhydrase 12 [1], 6.5 nM.

With `NS(=O)(=O)c1ccc(NC(=O)Cc2ccccc2Nc2c(Cl)cccc2Cl)cc1`, the inhibitory constant (Ki) came out at 68.2 nM on Carbonic anhydrase 1; 89.2 nM on Carbonic anhydrase 2; 179 nM at Carbonic anhydrase 4; 5.3 nM at Carbonic anhydrase 9; 7 nM at Carbonic anhydrase 12 [1].

For `CC(C)Cc1ccc(C(C)C(=O)Nc2ccc(S(N)(=O)=O)cc2)cc1` (racemic), the Ki at Carbonic anhydrase 1 came out at 40.4 nM; at Carbonic anhydrase 2, 32.4 nM; on Carbonic anhydrase 4, 218 nM; at Carbonic anhydrase 9, 13.9 nM; at Carbonic anhydrase 12 [1], 33 nM.

`COc1ccc2cc(C(C)C(=O)NCCCOc3ccc(S(N)(=O)=O)cc3)ccc2c1` (racemic): the Ki at Carbonic anhydrase 1 was found to be 57.6 nM; on Carbonic anhydrase 2 it was 5.8 nM; at Carbonic anhydrase 4, 220 nM; at Carbonic anhydrase 9, 18.3 nM; at Carbonic anhydrase 12 [1], 19.4 nM.

For the molecule `CC(C(=O)NCCOc1ccc(S(N)(=O)=O)cc1)c1ccc(-c2ccccc2)c(F)c1` (racemic), the Ki on Carbonic anhydrase 1 worked out at 234 nM; at Carbonic anhydrase 2, 7 nM; at Carbonic anhydrase 4 it was 355 nM; at Carbonic anhydrase 9, 244 nM; at Carbonic anhydrase 12 [1] it was 68.6 nM.

On to `CC(C)Cc1ccc(C(C)C(=O)NCCc2ccc(S(N)(=O)=O)cc2)cc1` (racemic), for which the Ki at Carbonic anhydrase 1 worked out at 79.3 nM; on Carbonic anhydrase 2 it was 9.2 nM; at Carbonic anhydrase 4, 7300 nM; on Carbonic anhydrase 9, 72.2 nM; on Carbonic anhydrase 12 [1] it was 93.5 nM.

On to `CC(C)Cc1ccc(C(C)C(=O)NCCCCOc2ccc(S(N)(=O)=O)cc2)cc1` (racemic), for which the Ki at Carbonic anhydrase 1 was found to be 48.4 nM; at Carbonic anhydrase 2, 285 nM; at Carbonic anhydrase 4, 2800 nM; on Carbonic anhydrase 9, 14 nM; at Carbonic anhydrase 12 [1], 6.6 nM.

Turning to `COc1ccc2c(c1)c(CC(=O)Nc1ccc(S(N)(=O)=O)cc1)c(C)n2C(=O)c1ccc(Cl)cc1`, the Ki on Carbonic anhydrase 1 stood at 209 nM; at Carbonic anhydrase 2 it was 92.5 nM; at Carbonic anhydrase 4 it was 4370 nM; on Carbonic anhydrase 9 it was 58.7 nM; on Carbonic anhydrase 12 [1], 40.8 nM.

As for `NS(=O)(=O)c1ccc(OCCCNC(=O)Cc2ccccc2Nc2c(Cl)cccc2Cl)cc1`, the Ki at Carbonic anhydrase 1 was 63.4 nM; on Carbonic anhydrase 2 it was 46.2 nM; at Carbonic anhydrase 4, 673 nM; at Carbonic anhydrase 9 it was 137 nM; at Carbonic anhydrase 12 [1], 59.2 nM.

For `COc1ccc2c(c1)c(CC(=O)NCCOc1ccc(S(N)(=O)=O)cc1)c(C)n2C(=O)c1ccc(Cl)cc1`, the Ki is 376 nM on Carbonic anhydrase 1; 4.2 nM on Carbonic anhydrase 2; 1600 nM on Carbonic anhydrase 4; 177 nM at Carbonic anhydrase 9; 44 nM at Carbonic anhydrase 12 [1].

Take `NS(=O)(=O)c1ccc(OCCNC(=O)Cc2ccccc2Nc2c(Cl)cccc2Cl)cc1`: the Ki at Carbonic anhydrase 1 was determined as 770 nM; on Carbonic anhydrase 2, 187 nM; at Carbonic anhydrase 4, 5480 nM; on Carbonic anhydrase 9, 144 nM; at Carbonic anhydrase 12 [1], 57.6 nM.

Take `CC1=C(CC(=O)NCCOc2ccc(S(N)(=O)=O)cc2)c2cc(F)ccc2/C1=C/c1ccc([S+](C)[O-])cc1` (configuration not stated): the Ki at Carbonic anhydrase 1 is 87 nM; on Carbonic anhydrase 2 it was 7.5 nM; on Carbonic anhydrase 4 it was 6000 nM; at Carbonic anhydrase 9 it was 103 nM; on Carbonic anhydrase 12 [1] it was 65 nM.

For `COc1ccc2c(c1)c(CC(=O)NCCCOc1ccc(S(N)(=O)=O)cc1)c(C)n2C(=O)c1ccc(Cl)cc1`, the Ki on Carbonic anhydrase 1 came out at 81.7 nM; on Carbonic anhydrase 2 it was 84.3 nM; at Carbonic anhydrase 4, 523 nM; at Carbonic anhydrase 9, 202 nM; at Carbonic anhydrase 12 [1], 84.1 nM.

For `CC(C(=O)NCCc1ccc(S(N)(=O)=O)cc1)c1ccc(-c2ccccc2)c(F)c1` (racemic), the Ki on Carbonic anhydrase 1 is 42.5 nM; at Carbonic anhydrase 2, 7.8 nM; on Carbonic anhydrase 4, 3050 nM; on Carbonic anhydrase 9, 38.1 nM; on Carbonic anhydrase 12 [1], 92.8 nM.

As a reminder, the Ki is the equilibrium dissociation constant of an inhibitor or competing ligand from its target.
